Experimental data: ChEMBL document CHEMBL4689842, “EUbOPEN Chemogenomics Library wave 1” (2021)

Columns and labels:
U2OS = test: Multiplex assay against U2OS; format: toxicity, cell-based; conditions: human
Procedure, shortened: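 Hoechst33342, BioTracker Green Microtubule Cytoskeleton Dye, MitoTracker Red and Annexin V Alexa Fluor 680 were added to live cells at seeding, and imaging on a CQ1 microscope at 37°C and 5% CO2 followed compound addition. Gating by CellPathfinder machine learning separated cells into Hoechst high-intensity objects or normal cells, then normal cells into healthy, pyknosed or fragmented nuclei, then pyknosed cells into mitotic or apoptotic. Per cents of healthy-nucleus cells are reported for the tubulin, mitochondrial-mass and membrane-permeability phenotypes.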

HEK-293T = test: Incucyte cell viability with HEK293T; format: toxicity, cell-based; conditions: human, 10 µM, compound concentration 10 uM; also: filed as whole numbers so only -1 and 0 and 1 occur
[1] = 12 h, 1 µM, compound concentration 1 uM, replicate 1
[2] = 12 h, 1 µM, compound concentration 1 uM, replicate 2
[3] = 12 h, 10 µM, compound concentration 10 uM, replicate 1
[4] = 12 h, 10 µM, compound concentration 10 uM, replicate 2
[5] = 24 h, 1 µM, compound concentration 1 uM, replicate 1
[6] = 24 h, 1 µM, compound concentration 1 uM, replicate 2
[7] = 24 h, 10 µM, compound concentration 10 uM, replicate 1
[8] = 24 h, 10 µM, compound concentration 10 uM, replicate 2
[9] = 48 h, 1 µM, compound concentration 1 uM, replicate 1
[10] = 48 h, 1 µM, compound concentration 1 uM, replicate 2
[11] = 48 h, 10 µM, compound concentration 10 uM, replicate 1
[12] = 48 h, 10 µM, compound concentration 10 uM, replicate 2

COc1cc2c(NC3CCN(C(C)C)CC3)nc(N3CCC(F)(F)CC3)nc2cc1OCCCN1CCCC1
Population Apoptotic (%) (U2OS; [1]): 44% | Population Fragmented Nuclei (%) (U2OS; [1]): 10% | Population Healthy Nuclei (%) (U2OS; [1]): 72% | Population Hoechst High Intensity Objects (%) (U2OS; [1]): 13% | Population Mitochondria Different-Phenotype (%) (U2OS; [1]): 17% | Population Mitotic Cells (%) (U2OS; [1]): 55% | Population Normal (%) (U2OS; [1]): 86% | Population Pyknosed Nuclei (%) (U2OS; [1]): 17% | Total Cell Count (U2OS; [1]): 136 | Population Apoptotic (%) (U2OS; [2]): 30% | Population Fragmented Nuclei (%) (U2OS; [2]): 20% | Population Healthy Nuclei (%) (U2OS; [2]): 67% | Population Hoechst High Intensity Objects (%) (U2OS; [2]): 5% | Population Membrane Permeable-Phenotype (%) (U2OS; [2]): 3% | Population Mitochondria Different-Phenotype (%) (U2OS; [2]): 22% | Population Mitotic Cells (%) (U2OS; [2]): 70% | Population Normal (%) (U2OS; [2]): 94% | Population Pyknosed Nuclei (%) (U2OS; [2]): 11% | Population Tubulin-Different-Phenotype (%) (U2OS; [2]): 19% | Total Cell Count (U2OS; [2]): 105 | Population Apoptotic (%) (U2OS; [3]): 68% | Population Fragmented Nuclei (%) (U2OS; [3]): 14% | Population Healthy Nuclei (%) (U2OS; [3]): 71% | Population Hoechst High Intensity Objects (%) (U2OS; [3]): 8% | Population Membrane Permeable-Phenotype (%) (U2OS; [3]): 27% | Population Mitochondria Different-Phenotype (%) (U2OS; [3]): 98% | Population Mitotic Cells (%) (U2OS; [3]): 31% | Population Normal (%) (U2OS; [3]): 91% | Population Pyknosed Nuclei (%) (U2OS; [3]): 14% | Population Tubulin-Different-Phenotype (%) (U2OS; [3]): 100% | Total Cell Count (U2OS; [3]): 181 | Population Apoptotic (%) (U2OS; [4]): 66% | Population Fragmented Nuclei (%) (U2OS; [4]): 11% | Population Healthy Nuclei (%) (U2OS; [4]): 76% | Population Membrane Permeable-Phenotype (%) (U2OS; [4]): 66% | Population Mitochondria Different-Phenotype (%) (U2OS; [4]): 97% | Population Mitotic Cells (%) (U2OS; [4]): 33% | Population Pyknosed Nuclei (%) (U2OS; [4]): 11% | Population Tubulin-Different-Phenotype (%) (U2OS; [4]): 97% | Total Cell Count (U2OS; [4]): 89 | Population Apoptotic (%) (U2OS; [5]): 31% | Population Fragmented Nuclei (%) (U2OS; [5]): 9% | Population Healthy Nuclei (%) (U2OS; [5]): 65% | Population Hoechst High Intensity Objects (%) (U2OS; [5]): 11% | Population Membrane Permeable-Phenotype (%) (U2OS; [5]): 0% | Population Mitochondria Different-Phenotype (%) (U2OS; [5]): 8% | Population Mitotic Cells (%) (U2OS; [5]): 68% | Population Normal (%) (U2OS; [5]): 88% | Population Pyknosed Nuclei (%) (U2OS; [5]): 24% | Population Tubulin-Different-Phenotype (%) (U2OS; [5]): 9% | Total Cell Count (U2OS; [5]): 157 | Population Apoptotic (%) (U2OS; [6]): 29% | Population Fragmented Nuclei (%) (U2OS; [6]): 14% | Population Healthy Nuclei (%) (U2OS; [6]): 68% | Population Hoechst High Intensity Objects (%) (U2OS; [6]): 8% | Population Membrane Permeable-Phenotype (%) (U2OS; [6]): 2% | Population Mitochondria Different-Phenotype (%) (U2OS; [6]): 7% | Population Mitotic Cells (%) (U2OS; [6]): 70% | Population Normal (%) (U2OS; [6]): 91% | Population Pyknosed Nuclei (%) (U2OS; [6]): 16% | Population Tubulin-Different-Phenotype (%) (U2OS; [6]): 12% | Total Cell Count (U2OS; [6]): 113 | Population Apoptotic (%) (U2OS; [7]): 70% | Population Fragmented Nuclei (%) (U2OS; [7]): 14% | Population Healthy Nuclei (%) (U2OS; [7]): 60% | Population Hoechst High Intensity Objects (%) (U2OS; [7]): 6% | Population Membrane Permeable-Phenotype (%) (U2OS; [7]): 56% | Population Mitochondria Different-Phenotype (%) (U2OS; [7]): 98% | Population Mitotic Cells (%) (U2OS; [7]): 30% | Population Normal (%) (U2OS; [7]): 93% | Population Pyknosed Nuclei (%) (U2OS; [7]): 24% | Population Tubulin-Different-Phenotype (%) (U2OS; [7]): 98% | Total Cell Count (U2OS; [7]): 218 | Population Apoptotic (%) (U2OS; [8]): 90% | Population Fragmented Nuclei (%) (U2OS; [8]): 18% | Population Healthy Nuclei (%) (U2OS; [8]): 59% | Population Hoechst High Intensity Objects (%) (U2OS; [8]): 7% | Population Membrane Permeable-Phenotype (%) (U2OS; [8]): 82% | Population Mitochondria Different-Phenotype (%) (U2OS; [8]): 100% | Population Mitotic Cells (%) (U2OS; [8]): 9% | Population Normal (%) (U2OS; [8]): 92% | Population Pyknosed Nuclei (%) (U2OS; [8]): 22% | Population Tubulin-Different-Phenotype (%) (U2OS; [8]): 96% | Total Cell Count (U2OS; [8]): 112 | Population Apoptotic (%) (U2OS; [9]): 27% | Population Fragmented Nuclei (%) (U2OS; [9]): 11% | Population Healthy Nuclei (%) (U2OS; [9]): 64% | Population Hoechst High Intensity Objects (%) (U2OS; [9]): 10% | Population Mitochondria Different-Phenotype (%) (U2OS; [9]): 4% | Population Mitotic Cells (%) (U2OS; [9]): 72% | Population Normal (%) (U2OS; [9]): 89% | Population Pyknosed Nuclei (%) (U2OS; [9]): 24% | Population Tubulin-Different-Phenotype (%) (U2OS; [9]): 15% | Total Cell Count (U2OS; [9]): 194 | Population Apoptotic (%) (U2OS; [10]): 29% | Population Fragmented Nuclei (%) (U2OS; [10]): 8% | Population Healthy Nuclei (%) (U2OS; [10]): 78% | Population Hoechst High Intensity Objects (%) (U2OS; [10]): 8% | Population Membrane Permeable-Phenotype (%) (U2OS; [10]): 2% | Population Mitochondria Different-Phenotype (%) (U2OS; [10]): 8% | Population Mitotic Cells (%) (U2OS; [10]): 70% | Population Normal (%) (U2OS; [10]): 91% | Population Pyknosed Nuclei (%) (U2OS; [10]): 12% | Population Tubulin-Different-Phenotype (%) (U2OS; [10]): 24% | Total Cell Count (U2OS; [10]): 141 | Population Apoptotic (%) (U2OS; [11]): 79% | Population Fragmented Nuclei (%) (U2OS; [11]): 20% | Population Healthy Nuclei (%) (U2OS; [11]): 44% | Population Hoechst High Intensity Objects (%) (U2OS; [11]): 11% | Population Membrane Permeable-Phenotype (%) (U2OS; [11]): 55% | Population Mitochondria Different-Phenotype (%) (U2OS; [11]): 100% | Population Mitotic Cells (%) (U2OS; [11]): 20% | Population Normal (%) (U2OS; [11]): 88% | Population Pyknosed Nuclei (%) (U2OS; [11]): 35% | Population Tubulin-Different-Phenotype (%) (U2OS; [11]): 92% | Total Cell Count (U2OS; [11]): 337 | Population Apoptotic (%) (U2OS; [12]): 92% | Population Fragmented Nuclei (%) (U2OS; [12]): 12% | Population Healthy Nuclei (%) (U2OS; [12]): 63% | Population Hoechst High Intensity Objects (%) (U2OS; [12]): 12% | Population Membrane Permeable-Phenotype (%) (U2OS; [12]): 75% | Population Mitochondria Different-Phenotype (%) (U2OS; [12]): 97% | Population Mitotic Cells (%) (U2OS; [12]): 7% | Population Normal (%) (U2OS; [12]): 87% | Population Pyknosed Nuclei (%) (U2OS; [12]): 24% | Population Tubulin-Different-Phenotype (%) (U2OS; [12]): 88% | Total Cell Count (U2OS; [12]): 149 | Growth Rate (HEK-293T; 0 h, replicate number 2, timepoint 0 hours): 1 | Growth Rate (HEK-293T; 6 h, replicate number 1, timepoint 6 hours): 0 | Growth Rate (HEK-293T; 12 h, replicate number 1, timepoint 12 hours): 0 | Growth Rate (HEK-293T; 18 h, replicate number 1, timepoint 18 hours): 0 | Growth Rate (HEK-293T; 24 h, replicate number 1, timepoint 24 hours): 0
